Results on 31 compounds are retold here after ChEMBL document CHEMBL1124926, “Structure-activity relationships of antifilarial antimycin analogues: a multivariate pattern recognition study” (J Med Chem, 1990).

The test system of the first data set is Brugia pahangi. Description: (§1) In vivo percent reduction of Brugia pahangi worm in gerbils. Type of data set: functional. Further details: concentration or dose not given beside the values. The procedure, abridged: (§2)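 Animals were autopsied 35 days after the final dose, and worm recoveries were compared with those from untreated controls.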
The compound `CCCCCCCCCCCCNC(=O)c1cc([N+](=O)[O-])ccc1O` gave a Worm reduction of 0%.
The same measure, in the same setting: as for `CC(C)(C)c1ccc(NC(=O)c2cc([N+](=O)[O-])ccc2O)cc1`, the figure is 44%; as for `O=C(Nc1ccc(C(=O)c2ccc(Cl)cc2)c(Cl)c1)c1cc([N+](=O)[O-])ccc1O`, 14%.
Still for that read-out and setting: as for `O=C(Nc1ccc(Sc2ccc(Cl)cc2)c(Cl)c1)c1cc([N+](=O)[O-])ccc1O`, the figure is 70%; as for `CS(=O)(=O)c1cccc(C(=O)Nc2ccc(Oc3ccc(Cl)cc3)c(Cl)c2)c1O`, 42%; as for `COc1ccc(Oc2ccc(NC(=O)c3cc([N+](=O)[O-])ccc3O)cc2Cl)cc1`, 61%.
Take `O=C(Nc1ccc(Oc2ccc(Cl)cc2)c(Cl)c1)c1cc([N+](=O)[O-])ccc1O`: the Worm reduction worked out at 80.6%.
Consider `CSc1cccc(C(=O)Nc2ccc(Oc3ccc(Cl)cc3)c(Cl)c2)c1O`, for which the Worm reduction was 52%.
Still for that read-out and setting: as for `O=C(Nc1ccc(Oc2cccc(C(F)(F)F)c2)cc1)c1cc([N+](=O)[O-])ccc1O`, the figure is 80%; as for `O=C(Nc1ccc(Oc2cccc(C(F)(F)F)c2)c(Cl)c1)c1cc([N+](=O)[O-])ccc1O`, 74%; as for `O=C(c1ccc(Cl)cc1)c1cc([N+](=O)[O-])ccc1O`, 61%.
On the same count and under the same terms, to `CSc1ccc(O)c(C(=O)Nc2ccc(Oc3ccc(Cl)cc3)c(Cl)c2)c1` belongs 58%; to `C[S+]([O-])c1ccc(O)c(C(=O)Nc2ccc(Oc3ccc(Cl)cc3)c(Cl)c2)c1` (centres undefined), 84%; to `O=C(Nc1ccc(Nc2ccc(Cl)cc2)c(Cl)c1)c1cc([N+](=O)[O-])ccc1O`, 48%.
Same read-out and setting: to `O=C(Nc1ccc(Oc2ccc([N+](=O)[O-])cc2Cl)cc1)c1cc([N+](=O)[O-])ccc1O` belongs 70%.
Compound `O=C(Nc1ccc(C(O)c2ccccc2)cc1)c1cc([N+](=O)[O-])ccc1O` (centres undefined) showed a Worm reduction of 39%.
Compound `N#Cc1ccc(O)c(C(=O)Nc2ccc(Oc3ccc(Cl)cc3)c(Cl)c2)c1` displayed a Worm reduction of 17%.
Same read-out and setting: to `O=C(Nc1ccc(Oc2ccccc2)cc1)c1cc([N+](=O)[O-])ccc1O` belongs 89%.
The compound `CS(=O)(=O)c1ccc(O)c(C(=O)Nc2ccc(Oc3ccc(Cl)cc3)c(Cl)c2)c1` showed a Worm reduction of 28%.
On the same count and under the same terms, as for `O=C(Nc1ccc(Oc2ccc(C(F)(F)F)cc2)cc1)c1cc([N+](=O)[O-])ccc1O`, the figure is 72%.

System in another data set: not listed separately
Description: Negative log transformed activity. It is filed as ADME. Further details: unit not given here.
With `CCCCCCCCCCCCNC(=O)c1cc([N+](=O)[O-])ccc1O`, the “-Log activity” value is listed as 1.41.
Still for that read-out and setting: as for `CCCCCCCCCCCCCCNC(=O)c1cccc(NC(C)=O)c1O`, the figure is -0.9.
Still for that read-out and setting: to `CC(C)(C)c1ccc(NC(=O)c2cc([N+](=O)[O-])ccc2O)cc1` belongs 0.23.
For the compound `CCCCCCCCCCCCCCNC(=O)c1cc([N+](=O)[O-])ccc1O`, the “-Log activity” value amounted to 0.89.
With `O=C(Nc1ccc(Oc2ccc(SC(F)(F)F)cc2)c(Cl)c1)c1cc([N+](=O)[O-])ccc1O`, the “-Log activity” value came out at 1.55.
On to `O=C(Nc1ccc(C(=O)c2ccc(Cl)cc2)c(Cl)c1)c1cc([N+](=O)[O-])ccc1O`, for which the “-Log activity” value came out at 1.13.
On the same count and under the same terms, to `CCCCCCCCNC(=O)c1cccc(NC=O)c1O` belongs -0.41; to `O=C(Nc1ccc(Sc2ccc(Cl)cc2)c(Cl)c1)c1cc([N+](=O)[O-])ccc1O`, 1.36; to `CS(=O)(=O)c1cccc(C(=O)Nc2ccc(Oc3ccc(Cl)cc3)c(Cl)c2)c1O`, 0.3.
With `COc1ccc(Oc2ccc(NC(=O)c3cc([N+](=O)[O-])ccc3O)cc2Cl)cc1`, the “-Log activity” value was 0.77.
Consider `CCCCCCNC(=O)c1cccc(NC=O)c1O`, for which the “-Log activity” value is given as -1.
Regarding `O=C(Nc1ccc(Oc2ccc(Cl)cc2)c(Cl)c1)c1cc([N+](=O)[O-])ccc1O`, the “-Log activity” value amounted to 1.4.
Still for that read-out and setting: as for `CSc1cccc(C(=O)Nc2ccc(Oc3ccc(Cl)cc3)c(Cl)c2)c1O`, the figure is 0.42.
The same measure, in the same setting: as for `CCCCCCCCCCCCCCCCNC(=O)c1cccc([N+](=O)[O-])c1O`, the figure is -0.04.
The same measure, in the same setting: as for `O=C(Nc1ccc(Oc2cccc(C(F)(F)F)c2)cc1)c1cc([N+](=O)[O-])ccc1O`, the figure is 1.03.
Consider `O=C(Nc1ccc(Oc2cccc(C(F)(F)F)c2)c(Cl)c1)c1cc([N+](=O)[O-])ccc1O`, for which the “-Log activity” value came out at 1.07.
The same measure, in the same setting: to `CCCCCCCCCCCCCCNC(=O)c1cccc([N+](=O)[O-])c1O` belongs 0.82; to `O=C(c1ccc(Cl)cc1)c1cc([N+](=O)[O-])ccc1O`, 0.48; to `CSc1ccc(O)c(C(=O)Nc2ccc(Oc3ccc(Cl)cc3)c(Cl)c2)c1`, 0.32.
Turning to `CCCCCCCCCCCCCCNC(=O)c1cccc(NC=O)c1O`, the “-Log activity” value is -0.85.
On to `O=C(Nc1ccc(Oc2ccc(Cl)cc2)c(Cl)c1)c1cccc([N+](=O)[O-])c1O`, for which the “-Log activity” value stood at 0.82.
Same read-out and setting: to `C[S+]([O-])c1ccc(O)c(C(=O)Nc2ccc(Oc3ccc(Cl)cc3)c(Cl)c2)c1` (centres undefined) belongs -0.88; to `O=C(Nc1ccc(Nc2ccc(Cl)cc2)c(Cl)c1)c1cc([N+](=O)[O-])ccc1O`, 0.43.
Turning to `O=C(Nc1ccc(Oc2ccc([N+](=O)[O-])cc2Cl)cc1)c1cc([N+](=O)[O-])ccc1O`, the “-Log activity” value is given as 0.92.
The same measure, in the same setting: as for `O=CNc1cccc(C(=O)Nc2ccc(Oc3ccc(Cl)cc3)c(Cl)c2)c1O`, the figure is -0.38; as for `O=C(Nc1ccc(C(O)c2ccccc2)cc1)c1cc([N+](=O)[O-])ccc1O` (centres undefined), -1; as for `N#Cc1ccc(O)c(C(=O)Nc2ccc(Oc3ccc(Cl)cc3)c(Cl)c2)c1`, 1.84.
Turning to `O=C(Nc1ccc(Oc2ccccc2)cc1)c1cc([N+](=O)[O-])ccc1O`, the “-Log activity” value was found to be 0.1.
Still for that read-out and setting: to `CS(=O)(=O)c1ccc(O)c(C(=O)Nc2ccc(Oc3ccc(Cl)cc3)c(Cl)c2)c1` belongs 0.
On the same count and under the same terms, as for `CCCCCCCCCCCCCCNC(=O)c1cc(Cl)cc([N+](=O)[O-])c1O`, the figure is 1.36; as for `O=C(Nc1ccc(Oc2ccc(C(F)(F)F)cc2)cc1)c1cc([N+](=O)[O-])ccc1O`, 1.02.

Another data set relates to Brugia pahangi. Put plainly: In vivo percent reduction of Brugia pahangi worm in gerbils; Some toxicity. Type of data set: functional. The procedure, abridged: as §2
`O=C(Nc1ccc(Oc2ccc(SC(F)(F)F)cc2)c(Cl)c1)c1cc([N+](=O)[O-])ccc1O`: the Worm reduction turned out to be 85%.

The subject of another data set is Acanthocheilonema viteae. Put plainly: In vitro macrofilaricidal activity against Dipetalonema viteae was determined using the leakage of incorporated radiolabeled adenine method. It is filed as functional, organism-based. The procedure, abridged:
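D. viteae adult females were labelled with radiolabelled adenine, then exposed for 120 h to concentrations descending from 10 μM in serum-free Eagle's minimal essential medium. Viability was scored as leakage of incorporated label into the medium, and the EC50 was the concentration releasing 50% of the adenine taken up.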
`CCCCCCCCCCCCNC(=O)c1cc([N+](=O)[O-])ccc1O` returned an EC50 of 39 nM.
In the case of `CCCCCCCCCCCCCCNC(=O)c1cccc(NC(C)=O)c1O`, the concentration for a half-maximal effect (EC50) is 8000 nM.
Still for that read-out and setting: as for `CC(C)(C)c1ccc(NC(=O)c2cc([N+](=O)[O-])ccc2O)cc1`, the figure is 590 nM; as for `CCCCCCCCCCCCCCNC(=O)c1cc([N+](=O)[O-])ccc1O`, 128 nM; as for `O=C(Nc1ccc(Oc2ccc(SC(F)(F)F)cc2)c(Cl)c1)c1cc([N+](=O)[O-])ccc1O`, 28 nM.
Same read-out and setting: to `O=C(Nc1ccc(C(=O)c2ccc(Cl)cc2)c(Cl)c1)c1cc([N+](=O)[O-])ccc1O` belongs 74 nM.
Still for that read-out and setting: as for `CCCCCCCCNC(=O)c1cccc(NC=O)c1O`, the figure is 2600 nM; as for `O=C(Nc1ccc(Sc2ccc(Cl)cc2)c(Cl)c1)c1cc([N+](=O)[O-])ccc1O`, 44 nM.
The compound `CS(=O)(=O)c1cccc(C(=O)Nc2ccc(Oc3ccc(Cl)cc3)c(Cl)c2)c1O` returned a concentration giving a half-maximal response (EC50) of 500 nM.
The same measure, in the same setting: to `COc1ccc(Oc2ccc(NC(=O)c3cc([N+](=O)[O-])ccc3O)cc2Cl)cc1` belongs 170 nM.
The same measure, in the same setting: as for `CCCCCCNC(=O)c1cccc(NC=O)c1O`, the figure is greater than 10000 nM.
The compound `O=C(Nc1ccc(Oc2ccc(Cl)cc2)c(Cl)c1)c1cc([N+](=O)[O-])ccc1O` showed an EC50 of 40 nM.
`CSc1cccc(C(=O)Nc2ccc(Oc3ccc(Cl)cc3)c(Cl)c2)c1O`: a half-maximal effect (EC50) was put at 380 nM.
On to `CCCCCCCCCCCCCCCCNC(=O)c1cccc([N+](=O)[O-])c1O`, for which the EC50 was 1100 nM.
Still for that read-out and setting: as for `O=C(Nc1ccc(Oc2cccc(C(F)(F)F)c2)cc1)c1cc([N+](=O)[O-])ccc1O`, the figure is 94 nM; as for `O=C(Nc1ccc(Oc2cccc(C(F)(F)F)c2)c(Cl)c1)c1cc([N+](=O)[O-])ccc1O`, 85 nM; as for `CCCCCCCCCCCCCCNC(=O)c1cccc([N+](=O)[O-])c1O`, 152 nM.
On the same count and under the same terms, as for `O=C(c1ccc(Cl)cc1)c1cc([N+](=O)[O-])ccc1O`, the figure is 330 nM; as for `CSc1ccc(O)c(C(=O)Nc2ccc(Oc3ccc(Cl)cc3)c(Cl)c2)c1`, 480 nM; as for `CCCCCCCCCCCCCCNC(=O)c1cccc(NC=O)c1O`, 7000 nM.
Regarding `O=C(Nc1ccc(Oc2ccc(Cl)cc2)c(Cl)c1)c1cccc([N+](=O)[O-])c1O`, a half-maximal effect (EC50) was put at 150 nM.
Same read-out and setting: to `C[S+]([O-])c1ccc(O)c(C(=O)Nc2ccc(Oc3ccc(Cl)cc3)c(Cl)c2)c1` (centres undefined) belongs 7500 nM.
On the same count and under the same terms, as for `O=C(Nc1ccc(Nc2ccc(Cl)cc2)c(Cl)c1)c1cc([N+](=O)[O-])ccc1O`, the figure is 370 nM; as for `O=C(Nc1ccc(Oc2ccc([N+](=O)[O-])cc2Cl)cc1)c1cc([N+](=O)[O-])ccc1O`, 120 nM; as for `O=CNc1cccc(C(=O)Nc2ccc(Oc3ccc(Cl)cc3)c(Cl)c2)c1O`, 2400 nM.
The same measure, in the same setting: as for `O=C(Nc1ccc(C(O)c2ccccc2)cc1)c1cc([N+](=O)[O-])ccc1O` (centres undefined), the figure is greater than 10000 nM; as for `N#Cc1ccc(O)c(C(=O)Nc2ccc(Oc3ccc(Cl)cc3)c(Cl)c2)c1`, 14.5 nM; as for `O=C(Nc1ccc(Oc2ccccc2)cc1)c1cc([N+](=O)[O-])ccc1O`, 800 nM.
Turning to `CS(=O)(=O)c1ccc(O)c(C(=O)Nc2ccc(Oc3ccc(Cl)cc3)c(Cl)c2)c1`, a half-maximal effect (EC50) was put at 1000 nM.
In turn, `CCCCCCCCCCCCCCNC(=O)c1cc(Cl)cc([N+](=O)[O-])c1O` gave an EC50 of 43.5 nM.
Still for that read-out and setting: as for `O=C(Nc1ccc(Oc2ccc(C(F)(F)F)cc2)cc1)c1cc([N+](=O)[O-])ccc1O`, the figure is 95 nM.

A further data set concerns Brugia pahangi. The data set is described as §1. It is filed as functional. The procedure, abridged:
as §2
As to `CCCCCCCCCCCCCCNC(=O)c1cccc(NC=O)c1O`, the Worm reduction was 80%.
